The list is not random: actives were taken first. Their share in the collection is about 5.8%.
IDH1 R132H inh: IDH1 R132H (human) inhibition. O75874. inhibition, % at 10 µM. actives 0.18% (n = 70,000). IDH1 R132H reductase, diaphorase/resazurin fluorescence, 60 min; in the data active = inhibition above about 34%; inconclusive = no clear call, values can overlap the other calls; inactive = below about 11%
Pf Dd2 inh: P. falciparum Dd2 growth inhibition; SYBR Green, 72 h; active compounds read low; activity change, % at 10 µM; actives 2.3% (n = 94,000); AID 1159554; in the data active = activity change below about -80%; inconclusive = no clear call, values can overlap the other calls
KDM4C inh: inhibitors of human demethylase GASC-1 KDM4C; Q9H3R0; GST-KDM4C 2-372, H3K9me3 peptide, LANCE TR-FRET; inhibition, % at 12.5 µM; actives 0.15% (n = 96,000);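 active = mean replicate inhibition above about 25%, with at least 55% of replicates also reaching it, limit read from the data, passing the limit was not always enough; inconclusive = only one of those two conditions met; inactive = neither condition met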
Target sequence (Q9H3R0 2-372 limits assumed): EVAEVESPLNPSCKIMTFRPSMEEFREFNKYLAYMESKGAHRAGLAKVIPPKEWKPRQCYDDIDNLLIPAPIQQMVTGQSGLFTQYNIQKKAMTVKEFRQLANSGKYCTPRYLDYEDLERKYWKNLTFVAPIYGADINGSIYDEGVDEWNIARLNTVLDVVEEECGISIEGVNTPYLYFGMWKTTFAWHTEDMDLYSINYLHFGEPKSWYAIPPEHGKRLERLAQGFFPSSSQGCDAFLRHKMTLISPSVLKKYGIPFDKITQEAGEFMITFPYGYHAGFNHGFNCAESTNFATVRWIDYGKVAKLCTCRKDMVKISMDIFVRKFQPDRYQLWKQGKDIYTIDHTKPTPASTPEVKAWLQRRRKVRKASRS
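System: N-terminal GST-fused human GASC-1 (KDM4C) fragment, residues 2-372 / Amount: 10 nM GST-KDM4C in enzyme reaction / Also added: H3K9me3 peptide with Fe(II)/2OG / Times: 30 min demethylation and 1 h detection at room temperature / Signal: LANCE TR-FRET / Read-out basis: Fall in 671/618 emission ratio as inhibition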
T cruzi growth-1: inhibitors of T. cruzi proliferation. T. cruzi beta-gal in NIH3T3, GalScreen luminescence, 90 h. inhibition, % at 8.34 µM. actives 5.9% (n = 77,000);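 active = mean inhibition above about 93%, with at least 55% of replicates each passing it, limit read from the data, passing the limit was not always enough; inconclusive = only one of those two conditions holds; inactive = neither condition holds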
T cruzi growth-2: Trypanosoma cruzi proliferation inhibition; shares compounds with T cruzi growth-1; T. cruzi beta-gal in NIH3T3, GalScreen luminescence, 90 h; inhibition, % at 8.35 µM; actives 72% (n = 5,600); AID 651739;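 active = mean replicate inhibition above about 95% and at least 55% of replicates individually reaching it, limit read from the data; inconclusive = only one of the two criteria is met; inactive = neither criterion is met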
T cruzi growth-3: blocks T. cruzi growth in NIH3T3 host cells | shares compounds with T cruzi growth-1 | T. cruzi beta-gal in NIH3T3, GalScreen luminescence, 90 h | inhibition, % at 2.09 µM | actives 21% (n = 5,600);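 active = mean inhibition above about 95%, with at least 55% of replicates also reaching it, limit read from the data; inconclusive = meets just one of the two conditions; inactive = meets neither condition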
NIH3T3 tox: NIH/3T3 (mouse) viability loss; shares compounds with T cruzi growth-1; NIH/3T3 viability, CellTiter-Glo ATP luminescence, 90 h; actives 14% (n = 5,600); AID 651742; cytotoxicity (signal decrease), % at 8.35 µM;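 active = mean signal decrease across replicates above about 35% based on untreated-well scatter, with enough replicates individually passing, limit read from the data; inconclusive = no rule stated though some were filed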
3T3 cytotox 2: NIH/3T3 (mouse) viability loss; shares compounds with T cruzi growth-1; NIH/3T3 viability, CellTiter-Glo ATP luminescence, 90 h; inhibition, % at 24.9 µM; actives 56% (n = 5,600);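 active = mean loss of cell viability signal at or above a set limit, and enough replicates individually reaching it; inconclusive = meets only the mean limit or only the replicate share; inactive = meets neither condition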
Each line names hits and unclear results; the compound was inactive in the other large screens (follow-up assays come after a bar, where shown).

CC(C)CC#Cc1ccc2c(c1)O[C@H](CN(C)CC1CC1)[C@H](C)CN([C@H](C)CO)S2(=O)=O	T cruzi growth-1 105 | T cruzi growth-2 108 | T cruzi growth-3 inactive | NIH3T3 tox inactive | 3T3 cytotox 2 106
C[C@H]1CN([C@@H](C)CO)S(=O)(=O)c2ccc(C#Cc3ccccc3F)cc2O[C@H]1CN(C)C(=O)Cc1ccccc1	T cruzi growth-1 125.3 | T cruzi growth-2 109.1 | T cruzi growth-3 inactive | NIH3T3 tox inactive | 3T3 cytotox 2 103.1
C[C@H]1CN([C@@H](C)CO)S(=O)(=O)c2ccc(C#CC3CCCC3)cc2O[C@H]1CN(C)C	none
COc1ccc(S(=O)(=O)N[C@@H]2C=C[C@@H](CC(=O)N3CCC(Cc4ccccc4)CC3)O[C@H]2CO)cc1	T cruzi growth-1 inconclusive | T cruzi growth-2 inactive | T cruzi growth-3 inactive | NIH3T3 tox inactive | 3T3 cytotox 2 32
C[C@H]1CCCCO[C@@H](CN(C)Cc2ccc(C(F)(F)F)cc2)[C@@H](C)CN([C@@H](C)CO)C(=O)c2cc(NC(=O)C3CCCCC3)ccc2O1	T cruzi growth-1 inconclusive (no result: IDH1 R132H inh) | T cruzi growth-2 98.3 | T cruzi growth-3 inactive | NIH3T3 tox inactive | 3T3 cytotox 2 25.8
C[C@@H]1CCCCO[C@@H](CN(C)Cc2ccccc2)[C@H](C)CN([C@@H](C)CO)C(=O)c2cc(NC(=O)NC3CCCCC3)ccc2O1	none (no result: IDH1 R132H inh)
O=C(NC[C@@H]1N[C@@H](CO)[C@@H]1c1ccc(-c2ccccc2F)cc1)c1ccccn1	T cruzi growth-1 102 (no result: IDH1 R132H inh) | T cruzi growth-2 inactive | T cruzi growth-3 inactive | NIH3T3 tox inactive | 3T3 cytotox 2 inactive
OC[C@@H]1[C@H](c2ccc(-c3cccc(F)c3)cc2)[C@@H]2CN(CCC(F)(F)F)CCCCN12	none (no result: IDH1 R132H inh)
Cc1ccc(N(CC(=O)Nc2cc(Cl)ccc2C)S(C)(=O)=O)cc1C	none (no result: Pf Dd2 inh, KDM4C inh, T cruzi growth-1)
CNC[C@H]1Oc2cc(C#Cc3ccc(OC)cc3)ccc2S(=O)(=O)N([C@H](C)CO)C[C@@H]1C	Pf Dd2 inh -85.7, T cruzi growth-1 109.3 | T cruzi growth-2 98.2 | T cruzi growth-3 inconclusive | NIH3T3 tox 38.6 | 3T3 cytotox 2 105.3
Cc1cccc(S(=O)(=O)N2CCCCN3[C@H](CO)[C@@H](c4ccc(C#CC5CC5)cc4)[C@H]3C2)c1	none (no result: IDH1 R132H inh)
C[C@H]1CN([C@@H](C)CO)S(=O)(=O)c2ccc(C#Cc3cccc(F)c3)cc2O[C@@H]1CN(C)S(=O)(=O)c1ccccc1F	T cruzi growth-1 104.1 | T cruzi growth-2 103.9 | T cruzi growth-3 102.7 | NIH3T3 tox inactive | 3T3 cytotox 2 60.0
CCCCCC1C(=O)O/C(=C\C(=O)O)C1=O (configuration not stated)	none (no result: Pf Dd2 inh, KDM4C inh, T cruzi growth-1)
CSc1cccc(NC(=O)CNS(=O)(=O)c2ccc(F)cc2)c1	none (no result: Pf Dd2 inh, KDM4C inh, T cruzi growth-1)
CC(C)CC#Cc1cnc2c(c1)C(=O)N([C@@H](C)CO)C[C@@H](C)[C@@H](CN(C)C(=O)C1CCCCC1)O2	none
C[C@H]1CCCCO[C@H](CN(C)Cc2ccc(C(F)(F)F)cc2)[C@@H](C)CN([C@@H](C)CO)C(=O)c2cc(NS(=O)(=O)c3ccccc3)ccc2O1	T cruzi growth-1 inconclusive (no result: IDH1 R132H inh) | T cruzi growth-2 inactive | T cruzi growth-3 97 | NIH3T3 tox inactive | 3T3 cytotox 2 104
COc1ccc(S(=O)(=O)N[C@@H]2C=C[C@H](CC(=O)N3CCC(Cc4ccccc4)CC3)O[C@@H]2CO)cc1	T cruzi growth-1 inconclusive | T cruzi growth-2 inactive | T cruzi growth-3 inactive | NIH3T3 tox inactive | 3T3 cytotox 2 32
CC(=O)N1CCCCN2[C@H](CO)[C@@H](c3ccc(-c4ccc(C)cc4)cc3)[C@H]2C1	T cruzi growth-1 106 (no result: IDH1 R132H inh) | T cruzi growth-2 inactive | T cruzi growth-3 inactive | NIH3T3 tox inactive | 3T3 cytotox 2 74
Cc1cc2nc(-c3ccc(C)c(NC(=O)COc4ccc([N+](=O)[O-])cc4)c3)oc2cc1C	none (no result: Pf Dd2 inh, KDM4C inh, T cruzi growth-1)
O=C(NCC[C@@H]1CC[C@@H](NS(=O)(=O)c2cccc(Cl)c2)[C@@H](CO)O1)c1cnccn1	none
CCOC(=O)c1ccc(COc2ccc(-c3cnc4ccccc4n3)cc2)o1	none (no result: Pf Dd2 inh, KDM4C inh, T cruzi growth-1)
COc1ccc(NC(=O)Nc2ccc3c(c2)C(=O)N([C@H](C)CO)C[C@H](C)[C@@H](CN(C)C(=O)Nc2ccc4c(c2)OCO4)OCCCC[C@H](C)O3)cc1	none
C[C@H](CO)N1C[C@H](C)[C@H](CN(C)C)Oc2cc(C#CC3CCCCC3)ccc2S1(=O)=O	T cruzi growth-1 98 | T cruzi growth-2 106 | T cruzi growth-3 inactive | NIH3T3 tox 48 | 3T3 cytotox 2 103
CC(=O)N1CCCCN2[C@H](C1)[C@@H](c1ccc(-c3ccc(C)cc3)cc1)[C@@H]2CO	T cruzi growth-1 111 (no result: IDH1 R132H inh) | T cruzi growth-2 inactive | T cruzi growth-3 inactive | NIH3T3 tox inactive | 3T3 cytotox 2 inactive
COCCNC(=O)C[C@@H]1C[C@H]2c3cc(NC(=O)Nc4ccc(C(F)(F)F)cc4)ccc3O[C@H]2[C@H](CO)O1	T cruzi growth-1 123.2 | T cruzi growth-2 inactive | T cruzi growth-3 inactive | NIH3T3 tox inactive | 3T3 cytotox 2 inactive
C[C@H]1CN([C@@H](C)CO)S(=O)(=O)c2ccc(-c3ccccc3)cc2O[C@@H]1CN(C)S(=O)(=O)c1ccccc1F	T cruzi growth-1 91 | T cruzi growth-2 99 | T cruzi growth-3 inactive | NIH3T3 tox 37 | 3T3 cytotox 2 38
N#C[C@@H]1N[C@H](CO)[C@H]1c1ccc(-c2ccccc2F)cc1	T cruzi growth-1 102 (no result: IDH1 R132H inh) | T cruzi growth-2 inactive | T cruzi growth-3 inactive | NIH3T3 tox inactive | 3T3 cytotox 2 inactive

Screens from PubChem.
